In one assay the test system is HeLa. Nature of the assay: Antiproliferative activity against human HeLa cells after 24 hrs by MTS assay. The class given is functional, cell-based. Put shortly: (§1)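 Compounds taken up in DMSO at 0.5 mg/ml stock, then diluted 1:10, 1:100, 1:1000 and 1:10 000. Cells exposed 24 h; cells in unmodified medium served as control. MTS added, 4 h at 37 °C in 5% CO2/95% air, absorbance read at 490 nm. Viability given as % of untreated control per concentration, mean of three independent assays. IC50 (cancer lines) or EC50 (Lep-3) derived from plotted curves.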

The test system of another assay is HepG2. Put plainly: Antiproliferative activity against human HepG2 cells after 24 hrs by MTS assay. The class given is functional, cell-based. As to conditions: HepG2, 24 h. In a few lines:
as §1

Assay [1] can be described thus: Antiproliferative activity against human LEP-3 cells after 24 hrs by MTS assay. Particulars: LEP-3, 24 h. The class given is cell-based. In a few lines:
as §1

A further assay has as its system MDA-MB-231. Put plainly: Antiproliferative activity against human MDA-MB-231 cells after 24 hrs by MTS assay. The format is functional, cell-based. Particulars: MDA-MB-231, 24 h. In a few lines: as §1
Another assay deals with HT-29. Nature of the assay: Antiproliferative activity against human HT-29 cells after 24 hrs by MTS assay. The format is functional, cell-based. As to conditions: HT-29, 24 h. In a few lines: as §1

This passage reports EC50 and IC50 results from ChEMBL document CHEMBL2375268, “Design, synthesis and antiproliferative properties of some new 5-substituted-2-iminobenzimidazole derivatives” (Eur J Med Chem, 2013).

As to `CCCCn1c(=N)n(CCCC)c2cc([N+](=O)[O-])ccc21`, the EC50 in the assay with HeLa is 158 nM; in the assay on HepG2 it was 142 nM; in assay [1], 114 nM; in the assay with MDA-MB-231, 86 nM; with HT-29, 177 nM.
In the case of `N#CCCCCn1c(=N)n(CCCCC#N)c2cc(C(=O)c3ccccc3)ccc21`, the EC50 with HeLa worked out at 0.015 nM; in the assay on HepG2 it was 94.1 nM; in assay [1], 68 nM; in the assay with MDA-MB-231, 119 nM; in the assay on HT-29 it was 46.7 nM.
In the case of `N=c1n(CC(=O)N/N=C/c2ccc(F)cc2)c2ccc([N+](=O)[O-])cc2n1CC(=O)N/N=C/c1ccc(F)cc1`, the IC50 in the assay with HeLa came out at 117 nM; in the assay on HepG2 it was 7.27 nM. The EC50 in assay [1] worked out at 12.2 nM; with MDA-MB-231, 17 nM; in the assay with HT-29 it was 24.5 nM.
Regarding `N=c1n(CC(=O)N/N=C/c2ccc3c(c2)OCO3)c2ccc(C(=O)c3ccccc3)cc2n1CC(=O)N/N=C/c1ccc2c(c1)OCO2`, the concentration for a half-maximal effect (EC50) was 0.25 nM with HeLa, 10.2 nM in the assay on HepG2 and 0.21 nM in assay [1]. The IC50 in the assay on MDA-MB-231 was 6.2 nM; in the assay with HT-29, 2.83 nM.
`CCOC(=O)Cn1c(=N)n(CC(=O)OCC)c2cc(C(=O)c3ccccc3)ccc21`: the results for the EC50 (with HepG2; in assay [1]; in the assay on MDA-MB-231) were 70.1 nM, 73 nM and 0.28 nM, respectively. In the assay on HT-29, the IC50 is 0.64 nM.
